The record followed here is ChEMBL document CHEMBL3351585, “Design, synthesis and biological evaluation of novel peptides with anti-cancer and drug resistance-reversing activities” (Eur J Med Chem, 2015).

The source made the active and inactive calls. No cut-off for these calls is given here.

The nature of series [1]: Cytotoxicity against human GES-1 cells after 48 hrs by MTT assay. It counts as cell-based. As to conditions: GES1, 48 h. The gist of the method: (§1)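 Cells grown in RPMI1640 with 10% heat-inactivated FBS and 1% penicillin-streptomycin at 37 °C, 5% CO2. Log-phase cells were seeded at 5 × 10^3/well 24 h before treatment, exposed to a range of peptide concentrations for 48 h, then given MTT for 4 h. Formazan was dissolved in DMSO and A490 read. Survival was computed relative to untreated wells, and IC50 taken from the survival curve.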
(Formazan colour is commonly taken as a measure of viable cells.)

A short description of series [2]: Retention time of the compound by UPLC method. Type of series: physicochemical.
In series [3] the test system is MCF7. Put plainly: Anticancer activity against human MCF7 cells after 48 hrs by MTT assay. To be noted: MCF7, 48 h. It counts as functional, cell-based. An outline of the steps: as §1
The nature of series [4]: Toxicity in rabbit erythrocytes assessed as induction of hemolysis at 160 uM incubated for 1 hr by microplate reader assay. To be noted: erythrocyte. It counts as cell-based, Oryctolagus cuniculus. An outline of the steps: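 Rabbit red blood cells in PBS were mixed 1:1 by volume with peptide solution and incubated 1 h at 37 °C, then spun at 1000 g for 5 min. Hemoglobin in the supernatant was read at 540 nm. PBS defined 0% hemolysis and 0.1% Triton X-100 defined 100%.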

Another series concerns K562. The series can be described thus: Anticancer activity against human K562 cells after 48 hrs by MTT assay. As to conditions: K562, 48 h. Type of series: functional, cell-based. The gist of the method:
as §1

The subject of series [5] is MCF7. The series can be described thus: Induction of cytochrome c release in extracellular region of human MCF7 cells incubated for 2 hrs by ELISA method (reference value: 15.7 +/- 0.77 ng). It counts as functional. In general terms: An ELISA detects its analyte on a solid surface through an enzyme-linked reagent.
In series [6] the test system is MCF7. The series can be described thus: Induction of cytochrome c release in cytoplasm of human MCF7 cells incubated for 2 hrs by ELISA method (reference value: 44.1 +/- 2.7 ng). It counts as functional.
Series [7] concerns MCF7. Put plainly: Induction of cytochrome c release in mitochondria of human MCF7 cells incubated for 2 hrs by ELISA method (reference value: 347.8 +/- 14.5 ng). It counts as functional.
The subject of series [8] is MCF7. Put plainly: Induction of cytochrome c release in human MCF7 cells incubated for 2 hrs by ELISA method (reference value: 364.2 +/- 20.5 ng). Type of series: functional.
A short description of series [9]: Anticancer activity against human MCF7/ADR cells after 48 hrs by MTT assay. It counts as functional, cell-based. As to conditions: NCI/ADR-RES. An outline of the steps: as §1
Series [10] in a line: Anticancer activity against human K562/ADR cells after 48 hrs by MTT assay. It counts as functional, cell-based. The gist of the method:
as §1

Series [11] has as its system MCF7. Put plainly: Induction of cytochrome c release in extracellular region of human MCF7 cells at 20 uM incubated for 2 hrs by ELISA method (reference value: 15.7 +/- 0.77 ng). Type of series: functional.
Series [12] deals with MCF7. Put plainly: Induction of cell membrane morphology changes in human MCF7 cells at 20 uM incubated for 30 mins by scanning electron microscopy. It counts as functional, cell-based. The gist of the method: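 MCF-7 cells were grown 24 h on coverslips at 1 × 10^5/well and exposed to peptide for 30 min. Cells were gently PBS-washed, fixed in 2.5% glutaraldehyde, and examined by scanning electron microscopy.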

The test system of series [13] is MCF7. The series can be described thus: Induction of mitochondrial membrane potential depolarization in human MCF7 cells at 20 uM incubated for 2 hrs by JC1 staining. It counts as functional, cell-based. An outline of the steps: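 MCF-7 cells were plated at 1 × 10^5/well, grown 24 h, and treated with peptide for 2 h. Mitochondrial membrane potential was assessed with a JC-1 kit by imaging red and green fluorescence.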

Series [14] in a line: Drug uptake in cytosol of human MCF7 cells at 20 uM incubated for 5 mins or 30 mins by fluorescein isothiocyanate labeling based fluorescence microscopy. It counts as ADME, cell-based. The gist of the method:
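MCF-7 cells were plated at 1 × 10^5/well and grown 24 h, then exposed to FITC-labeled peptides for 5 min or 30 min. Cells were washed three times with cold PBS, and intracellular fluorescence was imaged by fluorescence microscopy.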

Series [15] in a line: Increase in adriamycin uptake in human K562/ADR cells at 5 uM after 2.5 hrs by fluorescence microscopy. Type of series: ADME, cell-based. An outline of the steps: (§2)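 2 × 10^5 MCF-7/ADM or K562/ADM cells were co-incubated 2.5 h with ADM plus peptide, or with verapamil as comparator. Cells were washed with cold PBS and ADM fluorescence was imaged by fluorescence microscopy.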

Series [16] concerns MCF7. Put plainly: Induction of cytochrome c release in human MCF7 cells at 20 uM incubated for 2 hrs by ELISA method (reference value: 364.2 +/- 20.5 ng). Type of series: functional.
Series [17] concerns MCF7. Put plainly: Induction of cytochrome c release in human MCF7 cells at 5 to 20 uM incubated for 2 hrs by ELISA method.
Series [18] concerns MCF7. Put plainly: Induction of cytochrome c release in mitochondria of human MCF7 cells at 20 uM incubated for 2 hrs by ELISA method (reference value: 347.8 +/- 14.5 ng). It counts as functional.
For series [19], the system named is MCF7. Put plainly: Antimigratory activity in human MCF7 cells assessed as inhibition of cell migration at 5 uM incubated for 48 hrs by transwell migration assay. It counts as functional, cell-based. An outline of the steps:
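Transwell chambers with a porous membrane separating upper and lower compartments. 4 × 10^4 MCF-7 cells were placed in the upper chamber in peptide-containing medium and incubated 48 h. Cells that reached the lower membrane surface were counted.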

Series [20] in a line: Increase in adriamycin uptake in human MCF7/ADR cells at 5 uM after 2.5 hrs by fluorescence spectrophotometry. It counts as ADME, cell-based. To be noted: nci/adr-res. An outline of the steps:
(§3)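 2 × 10^5 MCF-7/ADM or K562/ADM cells were co-incubated 2.5 h with ADM plus peptide, or with verapamil as comparator. After washing in cold PBS, cells were lysed in 0.75 M HCl/0.2% Triton X-100 in isopropanol. Lysate ADM fluorescence was measured by spectrofluorometry at ex 460/em 610 nm.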

The subject of a further series is K562/Adr. Put plainly: Potentiation of adriamycin-induced cytotoxicity against human K562/ADR cells at 5 uM after 48 hrs by MTT assay. It counts as functional, cell-based. The gist of the method:
(§4)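 ADM-resistant MCF-7/ADM or K562/ADM cells, grown in RPMI1640 with 10% FBS at 37 °C and 5% CO2, were seeded at 1 × 10^4 per well and held 24 h. Fixed peptide was added, followed by graded ADM concentrations, for 48 h. MTT was then given for 4 h at 37 °C, formazan dissolved in DMSO and absorbance read at 570 nm. Verapamil served as positive control.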

The next series deals with NCI/ADR-RES. Put plainly: Potentiation of adriamycin-induced cytotoxicity against human MCF7/ADR cells at 5 uM after 48 hrs by MTT assay. Type of series: functional, cell-based. An outline of the steps: as §4
The subject of series [21] is MCF7. The series can be described thus: Induction of cell membrane alteration in human MCF7 cells at 20 uM incubated for 30 mins by acridine orange/ethidium bromide double staining method. It counts as functional, cell-based. The gist of the method:
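MCF-7 cells were plated at 1 × 10^5/well and grown 24 h, then given peptide for 30 min. Cells were washed twice with PBS and stained 10 min in the dark with cold PBS containing acridine orange and ethidium bromide. Excess dye was washed off, then cells were imaged by fluorescence microscopy. Red EB staining marks membrane-compromised cells.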

The subject of series [22] is MCF7. Put plainly: Antimigratory activity in human MCF7 cells assessed as inhibition of cell migration at 5 uM incubated for 48 hrs by wound healing assay. It counts as functional, cell-based. The gist of the method: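 MCF-7 cells were seeded at 2 × 10^5/well and grown 24 h to 90% confluence. A cell-free gap was scratched, and cells migrated in serum-free medium with peptide for 48 h. Wound closure was photographed at 0 h and 48 h.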

The subject of series [23] is MCF7. The series can be described thus: Induction of cytochrome c release in cytoplasm of human MCF7 cells at 20 uM incubated for 2 hrs by ELISA method (reference value: 44.1 +/- 2.7 ng). It counts as functional.
A short description of series [24]: Increase in adriamycin uptake in human MCF7/ADR cells at 5 uM after 2.5 hrs by fluorescence microscopy. Type of series: ADME, cell-based. To be noted: nci/adr-res. An outline of the steps:
as §2

The nature of series [25]: Increase in adriamycin uptake in human K562/ADR cells at 5 uM after 2.5 hrs by fluorescence spectrophotometry. Type of series: ADME, cell-based. The gist of the method:
as §3

For orientation: IC50 means the concentration that gives 50% inhibition. A low value points to inhibition by little substance. Consider H-VKRFKKFFRKLKKQV-NH2, for which the results for the IC50 (in series [1]; in the series on MCF7 [3]; with K562) were 102 µM, 14.5 µM and 16.2 µM, respectively. The molecule also had a Retention_time in series [2] of 3.31 min. Further, the Activity result in series [4] is given as “Non-toxic”.
The matching figures for H-VKRFKKFFRKLKKHV-NH2: 105 µM, 5 µM, 10.5 µM, 3.28 min and “Non-toxic”.
Turning to H-VKRFKKFFRKLKKGV-NH2, the IC50 in series [1] turned out to be 107 µM; in the series on MCF7 [3] it was 15.8 µM; in the series with K562, 14.8 µM. The molecule also came in with a Retention_time in [2] of 3.25 min. Further, in series [4], the Activity entry is “Non-toxic”.
H-VKRFKKFFRKLKKTV-NH2: the IC50 in series [1] worked out at 110 µM; in the series on MCF7 [3] it was 19.1 µM; in the series with K562 it was 17 µM. This molecule also returned a Retention_time in series [2] of 3.44 min. Also, in series [4], the Activity entry is given as “Non-toxic”.
As to `O=c1[nH]cc(F)c(=O)[nH]1` [FLUOROURACIL], the Activity is reported as 15.7 ng with MCF7 [5], 49.6 ng in the series on MCF7 [6], 319.2 ng with MCF7 [7] and 357 ng in the series with MCF7 [8]. In addition, the IC50 in series [1] was 30.9 µM; in the series on MCF7 [3], 26.9 µM; with K562, 31.6 µM.
For the molecule `COc1cccc2c1C(=O)c1c(O)c3c(c(O)c1C2=O)C[C@@](O)(C(=O)CO)C[C@@H]3O[C@H]1C[C@H](N)[C@H](O)[C@H](C)O1` [DOXORUBICIN], the IC50 in series [1] is 0.53 µM; in [9] it was 52.5 µM; with MCF7 [3] it was 0.36 µM; in series [10] it was 67.6 µM; with K562, 0.45 µM.
H-VKRFKKFFRKLKKFV-NH2: the IC50 stood at 52.5 µM in [1], 1.3 µM in the series with MCF7 [3] and 3.7 µM in the series with K562. The Retention_time in series [2] is reported as 3.74 min. In addition, in series [4], the Activity entry was “Non-toxic”.
The matching figures for H-VKRFKKFFRKLKKVV-NH2: 64.6 µM, 4.9 µM, 5 µM, 3.69 min and “Non-toxic”.
For the molecule H-VKRFKKFFRKLKKEV-NH2, the IC50 is 104 µM in series [1], 38.9 µM in the series with MCF7 [3] and 36.6 µM in the series on K562. In series [2], this molecule had a Retention_time of 3.41 min. The Activity entry in series [4] is reported as “Non-toxic”.
In the case of H-VKRFKKFFRKLKKSV-NH2, the Activity in the series on MCF7 [11] was 14.7 ng; in series [15], “Active”; with MCF7 [16], 353.4 ng; in the series with MCF7 [17] it was “Dose-dependent effect”; in the series with MCF7 [18], 301.4 ng; in series [20], “Active”. Moreover, the Activity entry is on record as “Non-toxic” in series [4], 60.3 ng in the series on MCF7 [23], “Active” in [24] and “Active” in series [25]. Also, the half-maximal inhibitory concentration (IC50) in series [1] came out at 102 µM; in series [9], 24.1 µM; in the series on MCF7 [3] it was 21.9 µM; in series [10], 31.6 µM; in the series with K562 it was 26.9 µM. Besides, the outcome with MCF7 [12], in the series with MCF7 [13], in the series on K562/Adr, in the series with NCI/ADR-RES and in the series with MCF7 [21] was Active. Also, in [2], the Retention_time worked out at 3.38 min. The Drug uptake entry in series [14] is listed as “Active”. Moreover, the inhibition result with MCF7 [19] and in the series on MCF7 [22] was “Active” throughout.
With H-VKRFKKFFRKLKKRV-NH2, the concentration for half-maximal inhibition (IC50) in series [1] is 93.3 µM; with MCF7 [3], 5.5 µM; in the series on K562, 8.7 µM. Further, the Retention_time in series [2] is 3.13 min. For the same molecule, the Activity entry in [4] is recorded as “Non-toxic”.
H-VKRFKKFFRKLKKDV-NH2: the values for the half-inhibitory concentration (IC50) (in series [1]; in the series on MCF7 [3]; in the series on K562) were 120 µM, 19.9 µM and 44.7 µM, respectively. Moreover, the Retention_time in series [2] amounted to 3.38 min. Moreover, in series [4], the Activity entry is on record as “Non-toxic”.
The matching figures for H-VKRFKKFFRKLKKAV-NH2: 87.1 µM, 8.9 µM, 8.6 µM, 3.48 min and “Non-toxic”.
